Like-named read-outs stand apart in the source and are kept apart here.
Legend:
[1] = assay type: in vivo, Wistar rats; details: for area under the curve, brain time–activity curve: 60 min scan; for area under the curve, brain time–activity curve / SUVmax brain: n = 2
[2] = previously determined using the same method; cited from earlier work
[3] = previously reported biodistribution data, 5 and 15 min post-injection; cited from earlier work
human P2Y12R = details: human P2Y12R-transfected HEK cells; cited from earlier work
P2Y12R [4] = target: T1, P2Y12R (Rattus norvegicus, UniProt Q9EPX4); test: in vitro autoradiography on rat brain sections using [18F]3; assay type: binding
Outline: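 Flash-frozen rat brain sections (10 μm) were prewashed 15 min in 50 mM Tris-HCl pH 7.4 and air-dried. They were then incubated 30 min with 18F tracer (0.1 MBq·mL–1) in 50 mM Tris-HCl/3% BSA pH 7.4, with or without P2Y12R inhibitor at 1 μM. Sections were washed twice for 1 min in cold 5 mM Tris-HCl (4 °C), dipped in ice-cold water and dried, then exposed to a phosphor screen for 10 min. Whole-brain ROI binding was expressed as % of no-inhibitor binding; n = 3.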

P2Y12R [5] = target: T1, P2Y12R; assay type: in vivo, Wistar rats
Outline: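 Male Wistar rats (12–15 weeks, 250–350 g) under isoflurane anesthesia; n = 4 per group. Both groups received tariquidar 15 mg/kg iv. The blocking group also received unlabeled test compound 5 mg/kg together with the tariquidar. The 18F tracer (10–25 MBq) was given iv via tail vein, followed immediately by a dynamic PET scan. Whole-brain ROI time–activity curves were expressed as SUV, mean ± standard deviation.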

[6] = baseline, after the initial perfusion peak, iv
[7] = efflux transporter blocking with tariquidar

T1 sequence (Q9EPX4 whole entry): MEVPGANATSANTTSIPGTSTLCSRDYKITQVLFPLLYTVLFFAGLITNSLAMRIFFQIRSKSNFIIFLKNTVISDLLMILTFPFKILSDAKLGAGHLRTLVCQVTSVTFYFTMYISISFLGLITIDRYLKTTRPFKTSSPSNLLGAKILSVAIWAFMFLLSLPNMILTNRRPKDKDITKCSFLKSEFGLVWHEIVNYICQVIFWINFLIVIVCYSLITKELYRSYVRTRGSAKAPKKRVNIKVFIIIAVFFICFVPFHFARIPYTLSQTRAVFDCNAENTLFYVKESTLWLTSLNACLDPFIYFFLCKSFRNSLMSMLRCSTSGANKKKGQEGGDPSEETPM

area under the curve, brain time–activity curve ([1]; baseline)	SUVmax brain [1, 6]	area under the curve, brain time–activity curve [1, 7]	Compound	Ki (human P2Y12R) [nM]	other results
3.8 ± 0.7	0.1	5.2 ± 0.2	CCOC(=O)c1cc(C#N)c(N2CC(N[11C](=O)NS(=O)(=O)c3ccc(Cl)s3)C2)nc1C [[^11C]1, Ethyl 6-(3-(3-((5-Chlorothiophen-2-yl)sulfonyl)[^11C]ureido)azetidin-1-yl)-5-cyano-2-methylnicotinate]	–	log D7.4 [2]: 1.93 ± 0.02; %ID/g in rat brain [3]: < 0.1 %ID/g
–	–	–	CCc1cc2c(N3CCN(C(=O)c4ccc(-c5ccccc5)cc4)CC3)nc(N3CCNC(=O)C3)nc2s1 [compound 2, 4-(4-(4-([1,1′-Biphenyl]-4-carbonyl)piperazin-1-yl)-6-ethylthieno[2,3-d]pyrimidin-2-yl)piperazin-2-one]	9	–
–	–	–	CCCc1cc2c(N3CCn4c(nnc4C(F)(F)F)C3)nc(OCCF)nc2s1 [compound 3, 2-(2-Fluoroethoxy)-6-propyl-4-(3-(trifluoromethyl)-5,6-dihydro-[1,2,4]triazolo[4,3-a]pyrazin-7(8H)-yl)thieno[2,3-d]pyrimidine]	0.3	efflux transporter substrate behavior ([1]; rats, tariquidar blocking of P-glycoprotein and breast cancer resistance protein): strong substrate for efflux transporters; blocking efficiency of [18F]3 binding (P2Y12R [4]; inhibitor co-incubated at 1 μM, n = 3): about 70%
4.4 ± 0.1	0.2	27.6 ± 1.1	CCCc1cc2c(N3CCn4c(nnc4C(F)(F)F)C3)nc(OCC[18F])nc2s1 [[^18F]3, 2-(2-[^18F]Fluoroethoxy)-6-propyl-4-(3-(trifluoromethyl)-5,6-dihydro-[1,2,4]triazolo[4,3-a]pyrazin-7(8H)-yl)thieno[2,3-d]pyrimidine]	–	SUVmax brain ([1]; efflux transporter blocking with tariquidar 15 mg/kg iv): 1.0; area under the curve, whole brain time–activity curve (P2Y12R [5]; baseline: tariquidar + tracer, n = 4): 24.1 ± 0.5; area under the curve, whole brain time–activity curve (P2Y12R [5]; blocking: tariquidar + unlabeled 3 (5 mg/kg) and tracer, n = 4, p = 0.04): 20.6 ± 0.7; selective and specific binding (P2Y12R [4]): approximately 70%

— PMC8640995 (ACS Chemical Neuroscience, 2021)
